# Experimental data from ChEMBL document CHEMBL4414559, “Proanthocyanidin Dimers and Trimers from Vitis vinifera Provide Diverse Structural Motifs for the Evaluation of Dentin Biomodification” (J Nat Prod, 2019).
# Calls of active or inactive are those of the source. No cut-off for these calls is given here.
# Experiments:
# Dentine [1] = assay: Induction of elasticity in human molar dentin assessed as fold change at 3.5 mg after 1 hr by flexural assay relative to untreated control; assay type: functional
# Hathewaya histolytica = assay: Inhibition of Clostridium histolyticum collagenase-induced degradation of human molar dentin assessed as reduction in at 3.5 mg after 1 hr followed by collagenase treatment and measured after 24 hrs relative to control
# How it was run: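 Resistance to proteolytic biodegradation is measured gravimetrically as percent mass gain or loss of the dentin. This avoids colorimetric, fluorescence or UV detection.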
# Dentine [2] = assay: Induction of modification in human molar dentin assessed as sum of percentage of apparent modulus elasticity and percentage of collagen remaining after […] at 3.5 mg; assay type: functional, tissue-based
# [3] = Stability in human molar dentin at 3.5 mg after 1 hr by flexural assay; assay type: ADME, tissue-based, Dentine; conditions: in vitro
# Dentine [4] = assay: Induction of elasticity in human molar dentin at 3.5 mg after 1 hr by flexural assay; assay type: functional, tissue-based
# How it was run: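 Read-out is modulus of elasticity (MPa), measured mechanically on the dentin. This avoids colorimetric, fluorescence or UV detection.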
Compound,fold change (FC) (Dentine [1]),inhibition (Hathewaya histolytica),Activity (Dentine [2]),Stability [3],Activity (Dentine [4])
Oc1cc(O)c2c(c1)O[C@H](c1ccc(O)c(O)c1)[C@H](O)[C@H]2c1c(O)cc(O)c2c1O[C@H](c1ccc(O)c(O)c1)[C@H](O)[C@H]2c1c(O)cc(O)c2c1O[C@@H](c1ccc(O)c(O)c1)[C@H](O)C2,5.5,70 to 80%,Active,Stable,
Oc1cc(O)c2c(c1)O[C@H](c1ccc(O)c(O)c1)[C@H](O)[C@H]2c1c(O)cc(O)c2c1O[C@H](c1ccc(O)c(O)c1)[C@H](O)[C@H]2c1c(O)cc(O)c2c1O[C@H](c1ccc(O)c(O)c1)[C@@H](O)C2,5,70 to 80%,Active,Stable,
Oc1cc(O)c2c(c1)O[C@H](c1ccc(O)c(O)c1)[C@H](O)[C@H]2c1c(O)cc(O)c2c1O[C@@H](c1ccc(O)c(O)c1)[C@@H](O)C2,,,Active,Stable,inactive
Oc1cc(O)c2c(c1)O[C@@H](c1ccc(O)c(O)c1)[C@H](O)[C@H]2c1c(O)cc(O)c2c1O[C@H](c1ccc(O)c(O)c1)[C@H](O)C2,,,Active,Stable,inactive
Oc1cc(O)c2c(c1)O[C@H](c1ccc(O)c(O)c1)[C@H](O)[C@H]2c1c(O)cc(O)c2c1O[C@H](c1ccc(O)c(O)c1)[C@@H](O)C2 [PROCYANIDIN B1],,,,Stable,inactive
Oc1cc(O)c2c(c1)O[C@H](c1ccc(O)c(O)c1)[C@H](O)[C@H]2c1c(O)cc(O)c2c1O[C@@H](c1ccc(O)c(O)c1)[C@H](O)C2,,,,Stable,inactive
Oc1cc(O)c2c(c1)O[C@@H](c1ccc(O)c(O)c1)[C@H](O)[C@H]2c1c(O)cc(O)c2c1O[C@H](c1ccc(O)c(O)c1)[C@@H](O)C2,,,Active,Stable,inactive
Oc1cc(O)c2c(c1)O[C@H](c1ccc(O)c(O)c1)[C@H](O)[C@H]2c1c(O)cc(O)c2c1O[C@H](c1ccc(O)c(O)c1)[C@H](O)C2 [PROCYANIDIN B2],,,Active,Stable,inactive
Oc1cc(O)c2c(c1)O[C@H](c1ccc(O)c(O)c1)[C@@H](O)[C@@H]2c1c(O)cc(O)c2c1O[C@H](c1ccc(O)c(O)c1)[C@@H](O)C2,,,,Stable,inactive
